High-throughput results: PubChem BioAssay, Broad Institute
A selection: hits, their analogues and other compounds. The true share with any hit is near 2.1%.
EWS-Fli block – blocks EWS/Fli oncoprotein-driven transcription. 350,000 tested, 0.67% active. inhibition, % at 12.6 µM. A673 NR0B1-luciferase reporter, viability-normalised. AID 651661;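 active = mean inhibition of at least 50% after viability correction, with every replicate also passing that limit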;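 note: firefly luciferase signal divided by Alamar Blue viability fluorescence both relative to DMSO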
Xi reactivation – activators of X-chromosome reactivation in mouse fibroblasts; XiGFP mouse fibroblasts, % GFP-positive cells imaging, 3 d; cells co-treated with 5-aza-dC sensitizer; scaled so ellipticine positive control = 100%; activation, % at 7.58 µM; 360,000 tested, 0.055% active;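 active = mean normalized replicate activation at least 10% and every replicate at or above 10%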;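 note: 0% = median of on-plate neutral control wells and 100% = ellipticine 6 µM median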
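assay system = SV40-immortalized XiGFP fibroblast cells, line 68-5-11 | buffer or medium = DMEM plus 5-aza-dC sensitizer | doses = single-point pinned compound dosing | times = 3-day compound exposure, then 15 min fixation at room temperature | benchmarks = positive control ellipticine, 6 µM final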
MLL AF4-AF9 inh – blocks AF4 peptide binding to human AF9; AlphaScreen, biotin-AF4 peptide binding to FLAG-AF9; inhibition, % at 10 µM; 350,000 tested, 0.47% active; AID 651704;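 active = every replicate reaching a set inhibition limit, whatever the replicate mean, cut at about 25% in these data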;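 note: 0% = plate neutral control median and 100% = total signal loss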
Target sequence (P42568 whole entry, looked up): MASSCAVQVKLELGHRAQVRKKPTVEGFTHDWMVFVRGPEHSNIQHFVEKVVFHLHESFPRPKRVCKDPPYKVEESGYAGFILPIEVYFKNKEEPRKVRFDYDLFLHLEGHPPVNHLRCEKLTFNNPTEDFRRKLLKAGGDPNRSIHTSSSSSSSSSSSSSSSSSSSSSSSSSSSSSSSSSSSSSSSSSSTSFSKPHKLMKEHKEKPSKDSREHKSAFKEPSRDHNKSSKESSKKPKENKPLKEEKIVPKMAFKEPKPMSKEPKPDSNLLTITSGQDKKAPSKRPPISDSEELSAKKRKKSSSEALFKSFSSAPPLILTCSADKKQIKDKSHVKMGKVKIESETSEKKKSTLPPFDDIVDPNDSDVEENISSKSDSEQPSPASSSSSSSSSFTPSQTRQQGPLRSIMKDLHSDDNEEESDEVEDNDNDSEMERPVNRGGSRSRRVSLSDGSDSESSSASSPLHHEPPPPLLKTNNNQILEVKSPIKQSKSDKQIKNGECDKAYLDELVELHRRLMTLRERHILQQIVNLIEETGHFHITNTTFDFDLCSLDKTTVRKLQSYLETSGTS
GSIS activator – primary screen for activators of insulin secretion dependent on glucose, INS-1E cells, GLuc reporter luminescence | 370,000 tested, 0.61% active | INS-1E GLuc reporter insulin secretion, 2-3 h | activation, % at 16.6 µM | AID 743287;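 active = lowest replicate activation of at least 40%, so every replicate reaches that level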;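 note: 0% = median of neutral control wells and 100% = median of IBMX positive control wells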
PAX8 inh HTS – PAX8 transcriptional activity inhibition | RMG-I TPO-luciferase reporter, SteadyGlo, 24 h | inhibition, % at 12.6 µM | AID 652154 | 360,000 tested, 1.2% active;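 active = mean replicate inhibition at least 60% with every replicate also reaching 60%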;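 note: luciferase light reporting Pax8 driven TPO promoter activity; plate controls were median of neutral control wells for no effect and mitoxantrone controls for full effect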
PGC1a acetyl inh – modulators of PGC1a acetylation; U2OS PGC1a acetylation, AlphaScreen anti-acetyl-lysine; with virally co-expressed GCN5 acetyltransferase; 350,000 tested, 0.17% active; inhibition, % at 15.6 µM;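 active = every replicate shows inhibition of at least 40%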;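 note: 0% = neutral control wells and 100% = positive control wells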
Starred values were filed as active, the others as inactive; nt = no result given.

SMILES | EWS-Fli block | Xi reactivation | MLL AF4-AF9 inh | GSIS activator | PAX8 inh HTS | PGC1a acetyl inh
COC(=O)C1=C(C)N(Cc2ccccc2C(F)(F)F)C(=NCc2ccc(OC)cc2)NC1c1ccccc1 (centres undefined) | 7.8 | 0.1 | nt | -8.0 | 5.5 | nt
CCOc1ccc(CCNC(=O)COC(=O)/C=C/c2ccccc2OC)cc1OCC | -1.9 | 0.2 | 0.8 | 46.9* | -5.1 | nt
C[C@@H]1CCCCO[C@H](CN(C)Cc2ccc(Cl)c(Cl)c2)[C@@H](C)CN([C@@H](C)CO)C(=O)c2cc(N(C)C)ccc2O1 | nt | 0.0 | 60.8* | -7.4 | 22.8 | -10.2
O=C1OCCN1/N=C/c1ccc([N+](=O)[O-])o1 | 12.0 | -0.1 | -5.9 | -1.6 | -6.7 | -6.9
CN1C(=O)/C(=C/c2ccc3c(c2)OCO3)N=C1c1ccccc1 | nt | 0.4 | nt | 40.0* | 13.1 | nt
C=CC[C@@H](CC(=O)N(CCO)Cc1ccccc1)C(=O)N[C@H](COC(=O)[C@@H](CC=C)CC(=O)OC(C)(C)C)Cc1c[nH]c2ccccc12 | -4.8 | 0.0 | -0.7 | -14.7 | 54.6 | -2.3
COC(=O)C1=C(C)N(Cc2ccc(C(F)(F)F)cc2)C(=NCc2ccccc2)NC1c1ccc(Cl)cc1 (centres undefined) | 33.8 | -0.1 | -0.6 | 726.0* | 44.9 | nt
O=C(Nc1nc2ccccc2[nH]1)c1cccs1 | -51.1 | 0.0 | 0.3 | -4.0 | -74.7 | 4.1
O=C(O)c1ccc(COc2ccc(CO)cc2Cl)cc1 | nt | nt | nt | nt | nt | 8.8
C[C@@H]1CN([C@H](C)CO)S(=O)(=O)c2ccc(-c3ccc(F)cc3)cc2O[C@H]1CN(C)C(=O)C1CC1 | 7.1 | -0.3 | nt | -19.4 | nt | -4.1
CC(NC(=O)COC(=O)c1ccccc1O)c1ccccc1 (centres undefined) | 2.5 | 0.0 | 0.3 | 12.9 | -25.4 | -0.2
CCC[C@@H](CN1CCC[C@H]1CN1C(N)=NC[C@H]1CC(C)C)N1C[C@@H](Cc2ccccc2)N(CCc2ccc(Cl)c(Cl)c2)C1=N | 1.1 | 0.2 | 33.3* | 39.4 | 33.1 | nt
COc1ccc(NC(=O)N(C)C[C@@H]2Oc3c(NC(=O)Nc4ccc(C(F)(F)F)cc4)cccc3C(=O)N([C@@H](C)CO)C[C@H]2C)cc1 | -7.6 | -0.1 | nt | -9.0 | nt | nt
C[C@H](CO)N1C[C@H](C)[C@H](CN(C)Cc2ccc3c(c2)OCO3)OCc2ccccc2-c2ccccc2C1=O | 6.1 | -0.4 | 5.8 | -11.3 | 30.6 | 12.7
C[C@H](CO)N1C[C@H](C)[C@@H](CN(C)Cc2ccc(C(F)(F)F)cc2)OCCCC[C@H](C)Oc2ccc(N(C)C)cc2C1=O | -6.2 | -0.7 | 21.7 | -2.2 | 16.0 | -14.6
COc1ccccc1NC(=O)COc1cccnc1[N+](=O)[O-] | -17.3 | 0.0 | -2.9 | 26.4 | -15.4 | -18.2
N#Cc1c(-c2cccc(Br)c2)cc(-c2cccnc2)nc1N | nt | nt | nt | 89.9* | nt | 1.9
CC(C)N1CCc2c(sc(NC(=O)C3CCCCC3)c2C(N)=O)C1 | -11.1 | -0.2 | 5.4 | nt | 9.3 | 43.7*
COc1ccccc1C(=O)N1C[C@@H]2[C@H](c3ccccc31)[C@H](CO)N2CC1CCOCC1 | 11.1 | 0.2 | nt | -0.1 | 1.8 | 2.1
COc1ccc(-c2cc(C(F)(F)F)n3nc(C(=O)O)cc3n2)cc1OC | nt | nt | nt | 48.1* | nt | 13.8
C[C@@H]1CN([C@@H](C)CO)S(=O)(=O)c2ccc(C#Cc3ccc(F)cc3)cc2O[C@H]1CN(C)C(=O)NC1CCCCC1 | -3.6 | -0.5 | -0.8 | -4.5 | 99.0* | -6.3
O=c1c2ccccc2nnn1Cc1ccc2ccccc2c1 | -33.0 | 72.7* | 2.2 | 26.3 | -26.5 | 0.6
C[C@H]1CCCCO[C@@H](CN(C)Cc2ccc(C(F)(F)F)cc2)[C@@H](C)CN([C@@H](C)CO)C(=O)c2cc(NC(=O)Nc3ccc(F)cc3)ccc2O1 | 18.6 | 0.6 | 0.9 | 0.7 | 104.9* | -3.5
CCOC(=O)c1cc(CC)sc1NC(=O)COC(=O)c1cnccn1 | -4.3 | -0.1 | -0.8 | 69.4* | 2.2 | nt
COc1ccc(CN(C)C[C@@H]2OCCCC[C@H](C)Oc3ccc(NC(=O)Nc4ccc(C(F)(F)F)cc4)cc3C(=O)N([C@H](C)CO)C[C@H]2C)cc1 | 70.9* | nt | 14.8 | nt | 103.6* | -34.2
CC(C)CC#Cc1ccc([C@@H]2[C@H]3CN(C(=O)Cc4ccccc4)CC(=O)N3[C@H]2CO)cc1 | 4.0 | 0.3 | 10.4 | 2.0 | nt | -0.3
COC(=O)c1cnc(Oc2ccc(NC(=O)NC(=O)c3c(F)cccc3F)cc2)cc1C(F)(F)F | -1.6 | -0.1 | -2.5 | -3.5 | 22.3 | 7.4
COCCn1c(C)cc(C(=O)CSc2nnc(C)s2)c1C | nt | nt | nt | nt | 75.4* | 8.0
C[C@@H]1O[C@H](C2CCCC2)CC2=C1C(=O)OC(C)(C)O2 | -4.7 | 0.1 | -2.0 | 59.5* | -12.2 | nt
